In ChEMBL document CHEMBL3580617, “Discovery of Benzimidazole CYP11B2 Inhibitors with in Vivo Activity in Rhesus Monkeys” (ACS Med Chem Lett, 2015):
Active and inactive are the calls of the source. The rule behind the calls is not given here.

Legend:
[1] = target: T1, Cytochrome P450 11B2, mitochondrial (Homo sapiens, UniProt P19099); assay: Inhibition of human CYP11B2 expressed in V79 cells incubated for 1 hr before 11-deoxycorticosterone substrate addition by HTRF-based assay; type: cell-based
T1 sequence (P19099 whole entry): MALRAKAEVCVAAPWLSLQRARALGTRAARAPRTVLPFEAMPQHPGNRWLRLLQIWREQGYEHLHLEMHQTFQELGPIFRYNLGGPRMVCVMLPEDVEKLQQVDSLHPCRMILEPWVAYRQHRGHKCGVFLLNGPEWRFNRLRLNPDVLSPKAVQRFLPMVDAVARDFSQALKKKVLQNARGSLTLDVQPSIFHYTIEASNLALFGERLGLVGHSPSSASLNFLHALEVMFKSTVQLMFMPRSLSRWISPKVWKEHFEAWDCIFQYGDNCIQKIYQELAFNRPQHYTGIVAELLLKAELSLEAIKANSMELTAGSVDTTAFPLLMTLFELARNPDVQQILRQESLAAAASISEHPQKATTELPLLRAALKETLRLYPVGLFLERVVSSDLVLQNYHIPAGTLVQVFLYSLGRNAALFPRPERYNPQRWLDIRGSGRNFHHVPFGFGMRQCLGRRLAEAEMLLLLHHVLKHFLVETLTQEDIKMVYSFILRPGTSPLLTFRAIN
Summary of the method: (§1)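 Human CYP11B2 and CYP11B1 inhibition was tested in cell-based assays. Selectivity was taken as the hCYP11B1 IC50 divided by the hCYP11B2 IC50.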

[2] = target: T2, Cytochrome P450 11B1, mitochondrial (Homo sapiens, UniProt P15538); assay: Inhibition of human CYP11B1 expressed in V79 cells incubated for 1 hr before 11-deoxycortisol substrate addition by HTRF-based assay; type: cell-based; summary of the method: as §1
T2 sequence (P15538 whole entry): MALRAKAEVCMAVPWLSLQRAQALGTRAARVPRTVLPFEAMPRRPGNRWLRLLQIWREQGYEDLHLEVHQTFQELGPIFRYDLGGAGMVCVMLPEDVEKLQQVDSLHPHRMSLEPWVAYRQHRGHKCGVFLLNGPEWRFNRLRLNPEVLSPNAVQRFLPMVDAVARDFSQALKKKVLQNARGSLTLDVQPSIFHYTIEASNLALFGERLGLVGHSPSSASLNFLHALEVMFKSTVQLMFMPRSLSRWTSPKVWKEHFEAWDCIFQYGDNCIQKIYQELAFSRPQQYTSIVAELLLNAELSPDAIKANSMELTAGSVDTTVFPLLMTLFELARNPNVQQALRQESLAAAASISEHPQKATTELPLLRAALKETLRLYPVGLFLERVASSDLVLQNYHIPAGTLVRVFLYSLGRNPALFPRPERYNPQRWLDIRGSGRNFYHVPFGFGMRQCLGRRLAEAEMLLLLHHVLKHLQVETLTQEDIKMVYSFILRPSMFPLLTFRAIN

[3] = species: Homo sapiens; assay: Selectivity index, ratio of IC50 for human CYP11B1 to IC50 for human CYP11B2; summary of the method: as §1
[4] = Fraction unbound in rat plasma at […] incubated for 4 hrs by equilibrium dialysis and LC/MS method; type: ADME, cell-free
[5] = Intrinsic clearance in rat liver microsomes at […] incubated for 10 mins before NADPH addition by LC/MS method; type: ADME; settings: read-out: CLH
[6] = Oral bioavailability in Sprague-Dawley rat at 2 mg/kg by LC-MS/MS method; type: ADME, organism-based; settings: in vivo
Summary of the method: (§2)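 In the rat pharmacokinetic study, AUC was normalized for dose (μM·h·kg/mg), plasma clearance was expressed in mL/min/kg, and oral bioavailability was calculated.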

[7] = system: Rattus norvegicus; assay: Dose normalized AUC in Sprague-Dawley rat at 2 mg/kg, po or 1 mg/kg, iv by LC-MS/MS method; type: ADME, organism-based; settings: in vivo; summary of the method: as §2
[8] = Plasma clearance in Sprague-Dawley rat at 2 mg/kg, po or 1 mg/kg, iv by LC-MS/MS method; type: ADME, organism-based; summary of the method: as §2
[9] = system: V79; assay: Inhibition of rhesus monkey CYP11B2 expressed in V79 cells incubated for 1 hr before 11-deoxycorticosterone substrate addition by HTRF-based assay; type: cell-based; settings: Macaca mulatta
[10] = target: T3, Cytochrome P450 11B2, mitochondrial (Rattus norvegicus, UniProt P30099); assay: Inhibition of rat CYP11B2 expressed in V79 cells incubated for 1 hr before 11-deoxycorticosterone substrate addition by HTRF-based assay; type: cell-based; settings: v79, 1 h
T3 sequence (P30099 whole entry): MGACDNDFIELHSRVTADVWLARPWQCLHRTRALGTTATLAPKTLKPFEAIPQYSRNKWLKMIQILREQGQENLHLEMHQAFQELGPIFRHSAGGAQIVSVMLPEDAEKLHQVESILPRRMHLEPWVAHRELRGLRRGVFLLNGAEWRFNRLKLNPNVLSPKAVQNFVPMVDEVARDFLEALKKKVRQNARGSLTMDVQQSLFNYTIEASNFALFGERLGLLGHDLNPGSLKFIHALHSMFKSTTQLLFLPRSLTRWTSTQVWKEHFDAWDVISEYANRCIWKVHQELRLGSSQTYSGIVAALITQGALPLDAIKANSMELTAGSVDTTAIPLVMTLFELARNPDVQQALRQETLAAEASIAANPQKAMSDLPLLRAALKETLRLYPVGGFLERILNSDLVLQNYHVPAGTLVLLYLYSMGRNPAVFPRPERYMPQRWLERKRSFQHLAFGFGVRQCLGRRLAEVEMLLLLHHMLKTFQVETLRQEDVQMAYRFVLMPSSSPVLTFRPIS

IC50 [1] [nM] | IC50 [2] [nM] | Ratio IC50 [3] | Structure (SMILES) | other results
16 | 2860 | 179 | CC1(n2c(-c3cccnc3)nc3ccc(F)cc32)CC1 | fraction unbound at 4 h [4]: 0.19; CLint scaled [5]: 82 mL/min/kg; bioavailability [6]: 32%; AUC/dose [7]: 0.2 µM·kg·h/mg; clearance [8]: 131 mL/min/kg
0.2 | 17.7 | 74 | Cc1cncc(-c2nc3cc(F)c(F)cc3n2C2CC2)c1C | –
561 | > 8330 | > 15 | Fc1ccc2nc(-c3cccnc3)n(CC(F)(F)F)c2c1 | –
12 | 677 | 56 | Cn1c(-c2cccnc2)nc2ccc(F)cc21 | fraction unbound at 4 h [4]: 0.25; CLint scaled [5]: 30 mL/min/kg; bioavailability [6]: 37%; AUC/dose [7]: 0.56 µM·kg·h/mg; clearance [8]: 59 mL/min/kg
22.3 | 1550 | 70 | N#Cc1cncc(-c2nc3cc(F)c(F)cc3n2C2CC2)c1 | –
> 1000 | > 10000 | – | COc1ccc2c(c1)nc(-c1cccnc1)n2C1CC1 | –
> 5000 | > 10000 | – | Fc1ccc2nc(-c3cccnc3)n(C3CCC3)c2c1 | –
138 | 3920 | 28 | CC(C)n1c(-c2cccnc2)nc2ccc(F)cc21 | –
> 10000 | 1990 | < 1 | Fc1ccc2nc(-c3cccnc3)[nH]c2c1 | –
1 | 225 | 225 | N#Cc1cc2c(cc1F)nc(-c1cncc(F)c1)n2C1CC1 | –
107 | > 10000 | > 93 | Fc1cccc2nc(-c3cccnc3)n(C3CC3)c12 | –
254 | 1830 | 7 | FC(F)(F)c1ccc2nc(-c3cccnc3)n(C3CC3)c2c1 | –
0.6 | 435 | 709 | COc1c(C)cncc1-c1nc2cc(F)c(F)cc2n1C1CC1 | –
1770 | > 10000 | > 6 | N#Cc1ccc2c(c1)nc(-c1cccnc1)n2C1CC1 | –
8.1 | 795 | 98 | Fc1cc2nc(-c3cnccc3C(F)(F)F)n(C3CC3)c2cc1F | –
607 | > 8330 | > 14 | Fc1ccc2nc(-c3cccnc3)n(Cc3ccccc3)c2c1 | –
49 | > 8330 | > 170 | c1cncc(-c2nc3ccccc3n2C2CC2)c1 | –

IC50 [1] [nM] | IC50 [2] [nM] | Ratio IC50 [3] | Structure (SMILES) | other results
– | – | 142 | Fc1ccc2c(c1)nc(-c1cccnc1)n2C1CC1 | –
0.6 | 117 | 195 | N#Cc1cc2c(cc1F)nc(-c1cccnc1)n2C1CC1 | –
10.2 | 723 | 71 | Cc1ccncc1-c1nc2cc(F)c(F)cc2n1C1CC1 | –
> 5000 | > 10000 | – | CC(C)(C)n1c(-c2cccnc2)nc2ccc(F)cc21 | –
219 | > 8330 | > 38 | Fc1cccc2c1nc(-c1cccnc1)n2C1CC1 | –
1.2 | – | 309 | N#Cc1ccc2nc(-c3cccnc3)n(C3CC3)c2c1 | –
2.2 | 477 | 215 | Clc1ccc2nc(-c3cccnc3)n(C3CC3)c2c1 | –
0.8 | 251 | 296 | Fc1cncc(-c2nc3cc(F)c(Cl)cc3n2C2CC2)c1 | –
> 1000 | > 10000 | – | CS(=O)(=O)c1ccc2c(c1)nc(-c1cccnc1)n2C1CC1 | –
0.4 | 334 | 835 | Fc1cc2nc(-c3cccnc3)n(C3CC3)c2cc1Cl | –
2.1 | 370 | 176 | Fc1cc2nc(-c3cccnc3)n(C3CC3)c2cc1F | fraction unbound at 4 h [4]: 0.15; CLint scaled [5]: < 20 mL/min/kg; bioavailability [6]: 92%; AUC/dose [7]: 1.32 µM·kg·h/mg; clearance [8]: 43 mL/min/kg; inhibition [9]: Active; inhibition (INH) [10]: Not Active
0.4 | 250 | 606 | COc1cncc(-c2nc3cc(F)c(F)cc3n2C2CC2)c1 | –
35 | 2100 | 60 | CCn1c(-c2cccnc2)nc2ccc(F)cc21 | –
24 | 1980 | 83 | COc1ccc2nc(-c3cccnc3)n(C3CC3)c2c1 | –
4 | 401 | 100 | Fc1ccc2nc(-c3cccnc3)n(C3CC3)c2c1 | fraction unbound at 4 h [4]: 0.15; CLint scaled [5]: 28 mL/min/kg; bioavailability [6]: 77%; AUC/dose [7]: 1.82 µM·kg·h/mg; clearance [8]: 28 mL/min/kg
> 10000 | > 10000 | – | FC(F)(F)c1ccc2c(c1)nc(-c1cccnc1)n2C1CC1 [MSD-CYP11B2-Negative-control] | –
